# Assay results pooled from the literature.
# Technique: broth dilution
SMILES,organism,read-out,strain,time,endpoint,value
Oc1cc(O)c2c(c1)O[C@H](c1cc(O)c(O)c(O)c1)[C@@H](O)C2,Streptococcus sobrinus,microbial killing,,,MBC,400 µg/mL
C/C(=N\CCNCCNCC/N=C(\C)c1c(O)c2ccccc2oc1=O)c1c(O)c2ccccc2oc1=O,Aspergillus niger,microbial growth,,48 h,MIC,31.2 µg/mL
O=C(Nc1ccc(Br)cc1)c1ccc(COC(Cn2ccnc2)c2ccc(Cl)cc2Cl)cc1 (centres unmarked),Lodderomyces parapsilosis,microbial growth,,,MIC80,0.125 µg/mL
C/C(=N\c1nc(N)nc(/N=C(\C)c2c(O)c3ccccc3oc2=O)n1)c1c(O)c2ccccc2oc1=O,Aspergillus niger,microbial growth,,48 h,MIC,31.2 µg/mL
Cc1ccc(NC(=O)c2ccc(COC(Cn3ccnc3)c3ccc(Cl)cc3Cl)cc2)cc1 (centres unmarked),Lodderomyces parapsilosis,microbial growth,,,MIC80,0.06 µg/mL
C/C(=N\C1CCCCC1/N=C(\C)c1c(O)c2ccccc2oc1=O)c1c(O)c2ccccc2oc1=O (centres unmarked),Aspergillus niger,microbial growth,,48 h,MIC,15.6 µg/mL
O=C(Nc1ccccc1)c1ccc(COC(Cn2ccnc2)c2ccc(Cl)cc2Cl)cc1 (centres unmarked),Lodderomyces parapsilosis,microbial growth,,,MIC80,0.125 µg/mL
O=C(O[C@@H]1O[C@@H]2COC(=O)c3cc(O)c(O)c(O)c3-c3c(cc(O)c(O)c3O)C(=O)O[C@H]([C@H]1O)[C@@H]2O)c1cc(O)c(O)c(O)c1,Streptococcus sobrinus,microbial growth,,24 h,MIC,200 µg/mL
O=C(Nc1ccc2cccnc2c1)c1ccc(COC(Cn2ccnc2)c2ccc(Cl)cc2Cl)cc1 (centres unmarked),Lodderomyces parapsilosis,microbial growth,,,MIC80,2 µg/mL
C/C(=N\CCNCC/N=C(\C)c1c(O)c2ccccc2oc1=O)c1c(O)c2ccccc2oc1=O,Aspergillus niger,microbial growth,,48 h,MIC,62.5 µg/mL
COc1cc(C=O)ccc1OC1=C(Cl)C(=O)c2ccccc2C1=O,Aspergillus niger,microbial growth,,,MIC,12 µg/mL
COc1ccc(NC(=O)c2ccc(COC(Cn3ccnc3)c3ccc(Cl)cc3Cl)cc2)cc1 (centres unmarked),Lodderomyces parapsilosis,microbial growth,,,MIC80,0.125 µg/mL
O=c1oc2c(O)c(O)cc3c(=O)oc4c(O)c(O)cc1c4c23,Streptococcus sobrinus,microbial growth,,24 h,MIC,100 µg/mL
CO/N=C(\C(=O)N[C@@H]1C(=O)N2C(C(=O)O)=C(CSc3nc(=O)c(=O)[nH]n3C)CS[C@H]12)c1csc(N)n1,Neisseria gonorrhoeae,microbial growth,ATCC49226,,MIC,0.008 µg/mL
O=C1O[C@H]2[C@@H]3OC(=O)c4cc(O)c(O)c(O)c4-c4c(O)c(O)c5oc(=O)c6c(c(O)c(O)c7oc(=O)c4c5c76)-c4c(cc(O)c(O)c4O)C(=O)OC[C@H]3OC(O)[C@@H]2OC(=O)c2cc(O)c(O)c(O)c2-c2c1cc(O)c(O)c2O (mixture of isomers),Streptococcus sobrinus,microbial growth,,24 h,MIC,100 µg/mL
Clc1ccc(COC(Cn2ccnc2)c2ccc(Cl)cc2Cl)c(Cl)c1 (centres unmarked),Lodderomyces parapsilosis,microbial growth,,,MIC80,0.06 µg/mL
O=C1OC[C@H]2OC(O)[C@H](O)[C@@H](O)[C@@H]2OC(=O)c2cc(O)c(O)c(O)c2-c2c(O)c(O)c3oc(=O)c4c(c(O)c(O)c5oc(=O)c2c3c54)-c2c1cc(O)c(O)c2O (mixture of isomers),Streptococcus sobrinus,microbial killing,,,MBC,200 µg/mL
C/C(=N\N=C(/C)c1c(O)c2ccccc2oc1=O)c1c(O)c2ccccc2oc1=O,Aspergillus niger,microbial growth,,48 h,MIC,125 µg/mL
C[C@@H]1O[C@@H](OC[C@H]2O[C@@H](Oc3c(-c4ccc(O)c(O)c4)oc4cc(O)cc(O)c4c3=O)[C@H](O)[C@@H](O)[C@@H]2O)[C@H](O)[C@H](O)[C@H]1O,Streptococcus sobrinus,microbial growth,,24 h,MIC,200 µg/mL
OC(Cn1cncn1)(Cn1cncn1)c1ccc(F)cc1F,Aspergillus niger,microbial growth,,,MIC,10 µg/mL
